From ChEMBL document CHEMBL1125678, “Quinazolineacetic acids and related analogues as aldose reductase inhibitors” (J Med Chem, 1991)

Key:
[1] = molecular target: Aldo-keto reductase family 1 member B1 (Bos taurus) (UniProt P16116); assay: In vitro inhibition of aldose reductase in partially purified bovine lens preparation at a concentration of 10e -7M.
Procedure, shortened: (§1)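 Enzyme from bovine lens, partially purified by the cited method with the final chromatographic step omitted. DL-Glyceraldehyde was the substrate. Test compounds were run in duplicate at 1×10⁻⁵, 1×10⁻⁶, 1×10⁻⁷ or 4×10⁻⁸ M. Values are % inhibition of enzymatic activity.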

[2] = molecular target: Aldo-keto reductase family 1 member B1 (Bos taurus) (UniProt P16116); assay: In vitro inhibition of aldose reductase in partially purified bovine lens preparation at a concentration of 4*10e -8M.; procedure, shortened: as §1
Rattus norvegicus [3] = assay: In vivo inhibition of galactitol accumulation in the diaphragm of rats fed 20% galactose for 4 day at 95 mg/kg/day dose; type: functional
Procedure, shortened: (§2)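 Male Sprague-Dawley rats (50–70 g) in groups of six were fed chow with 20% (w/w) galactose. Controls received 20% glucose instead. Test compound was mixed into the diet, and dose was calculated from actual food intake. Rats were killed by decapitation after 4 days. Result is % lowering of tissue galactitol versus galactose-fed controls, as the mean of six animals, compared by Dunnett's multiple comparison.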

Rattus norvegicus [4] = assay: In vivo inhibition of galactitol accumulation in the sciatic nerve of rats fed 20% galactose for 4 day at 95 mg/kg/day dose; type: functional
[5] = molecular target: Aldo-keto reductase family 1 member B1 (Bos taurus) (UniProt P16116); assay: In vitro inhibition of aldose reductase in partially purified bovine lens preparation at a concentration of 10e -5M.; settings: in the assay text read “10e -6M” for “10e -5M”; procedure, shortened: as §1
Rattus norvegicus [6] = assay: (§3) In vivo inhibition of galactitol accumulation in the sciatic nerve of rats fed 20% galactose for 4 day at 95 mg/kg/day dose; NS= No Significant inhibition of polyol accumulation; type: functional, organism-based
Rattus norvegicus [7] = assay: as §3; type: functional, organism-based; remark: listed apart in the source
Rattus norvegicus [8] = assay: In vivo inhibition of galactitol accumulation in the diaphragm of rats fed 20% galactose for 4 day at 100 mg/kg/day dose; type: functional; procedure, shortened: as §2
Rattus norvegicus [9] = assay: In vivo inhibition of galactitol accumulation in the sciatic nerve of rats fed 20% galactose for 4 day at 100 mg/kg/day dose; type: functional; procedure, shortened: as §2
Rattus norvegicus [10] = assay: In vivo inhibition of galactitol accumulation in the diaphragm of rats fed 20% galactose for 4 day at 101 mg/kg/day dose; type: functional; procedure, shortened: as §2
[11] = molecular target: Aldo-keto reductase family 1 member B1 (Bos taurus) (UniProt P16116); assay: In vitro inhibition of Aldose reductase in partially purified bovine lens preparation at a concentration of 10e -7M.; procedure, shortened: as §1
[12] = molecular target: Aldo-keto reductase family 1 member B1 (Bos taurus) (UniProt P16116); assay: In vitro inhibition of Aldose reductase in partially purified bovine lens preparation at a concentration of 4*10e -8M.; procedure, shortened: as §1
Rattus norvegicus [13] = assay: In vivo inhibition of galactitol accumulation in the sciatic nerve of rats fed 20% galactose for 4 day at 96 mg/kg/day dose; type: functional
Rattus norvegicus [14] = assay: In vivo inhibition of galactitol accumulation in the diaphragm of rats fed 20% galactose for 4 day at 96 mg/kg/day dose; type: functional; procedure, shortened: as §2
[15] = molecular target: Aldo-keto reductase family 1 member B1 (Bos taurus) (UniProt P16116); assay: in vitro inhibition of Aldose reductase in partially purified bovine lens preparation at a concentration of 10e-6 M.
Rattus norvegicus [16] = assay: In vivo inhibition of galactitol accumulation in the sciatic nerve of rats fed 20% galactose for 4 day at 77 mg/kg/day dose; NS = No Significant inhibition of polyol accumulation; type: functional, organism-based; procedure, shortened: as §2
Rattus norvegicus [17] = assay: In vivo inhibition of galactitol accumulation in the diaphragm of rats fed 20% galactose for 4 day at 77 mg/kg/day dose; NS = No Significant inhibition of polyol accumulation; type: functional, organism-based; procedure, shortened: as §2
[18] = molecular target: Aldo-keto reductase family 1 member B1 (Bos taurus) (UniProt P16116); assay: In vitro inhibition of aldose reductase in partially purified bovine lens preparation at a concentration of 10e-6 M.; procedure, shortened: as §1
Rattus norvegicus [19] = assay: In vivo inhibition of galactitol accumulation in the sciatic nerve of rats fed 20% galactose for 4 day at 101 mg/kg/day dose; NS = No Significant inhibition of polyol accumulation; type: functional, organism-based; procedure, shortened: as §2
Rattus norvegicus [20] = assay: In vivo inhibition of galactitol accumulation in the diaphragm of rats fed 20% galactose for 4 day at 101 mg/kg/day dose; NS = No Significant inhibition of polyol accumulation; type: functional, organism-based; procedure, shortened: as §2
Rattus norvegicus [21] = assay: In vivo inhibition of galactitol accumulation in the diaphragm of rats fed 20% galactose for 4 day at 102 mg/kg/day dose; type: functional; procedure, shortened: as §2
Rattus norvegicus [22] = assay: In vivo inhibition of galactitol accumulation in the sciatic nerve of rats fed 20% galactose for 4 day at 91 mg/kg/day dose; NS = No Significant inhibition of polyol accumulation; type: functional, organism-based; procedure, shortened: as §2
Rattus norvegicus [23] = assay: In vivo inhibition of galactitol accumulation in the diaphragm of rats fed 20% galactose for 4 day at 91 mg/kg/day dose; NS = No Significant inhibition of polyol accumulation; type: functional, organism-based; procedure, shortened: as §2
Rattus norvegicus [24] = assay: In vivo inhibition of galactitol accumulation in the sciatic nerve of rats fed 20% galactose for 4 day at 82 mg/kg/day dose; NS = No Significant inhibition of polyol accumulation; type: functional, organism-based; procedure, shortened: as §2
Rattus norvegicus [25] = assay: In vivo inhibition of galactitol accumulation in the diaphragm of rats fed 20% galactose for 4 day at 82 mg/kg/day dose; NS = No Significant inhibition of polyol accumulation; type: functional, organism-based; procedure, shortened: as §2
[26] = molecular target: Aldo-keto reductase family 1 member B1 (Bos taurus) (UniProt P16116); assay: In vitro inhibition of aldose reductase in partially purified bovine lens preparation at a concentration of 10e -6M.; type: functional; procedure, shortened: as §1
Rattus norvegicus [27] = assay: In vivo inhibition of galactitol accumulation in the sciatic nerve of rats fed 20% galactose for 4 day at 58 mg/kg/day dose; NS = No Significant inhibition of polyol accumulation; type: functional, organism-based; procedure, shortened: as §2
Rattus norvegicus [28] = assay: In vivo inhibition of galactitol accumulation in the diaphragm of rats fed 20% galactose for 4 day at 58 mg/kg/day dose; NS = No Significant inhibition of polyol accumulation; type: functional, organism-based; procedure, shortened: as §2
Rattus norvegicus [29] = assay: In vivo inhibition of galactitol accumulation in the sciatic nerve of rats fed 20% galactose for 4 day at 94 mg/kg/day dose; NS = No Significant inhibition of polyol accumulation; type: functional, organism-based
Rattus norvegicus [30] = assay: In vivo inhibition of galactitol accumulation in the diaphragm of rats fed 20% galactose for 4 day at 94 mg/kg/day dose; NS = No Significant inhibition of polyol accumulation; type: functional, organism-based; procedure, shortened: as §2
Rattus norvegicus [31] = assay: In vivo inhibition of galactitol accumulation in the sciatic nerve of rats fed 20% galactose for 4 day at 99 mg/kg/day dose; NS = No Significant inhibition of polyol accumulation; type: functional, organism-based
Rattus norvegicus [32] = assay: In vivo inhibition of galactitol accumulation in the diaphragm of rats fed 20% galactose for 4 day at 99 mg/kg/day dose; NS = No Significant inhibition of polyol accumulation; type: functional, organism-based; procedure, shortened: as §2
[33] = molecular target: Aldo-keto reductase family 1 member B1 (Bos taurus) (UniProt P16116); assay: in vitro inhibition of aldose reductase in partially purified bovine lens preparation at a concentration of 10e -6M.

Q: For `O=C(O)Cn1c(=O)c2cc(Cl)ccc2n(Cc2ccc(Cl)c(Cl)c2)c1=O`, which inhibition [1] is on record?
A: 71%

Q: And the inhibition [2]?
A: 29%

Q: And the Lowering (Rattus norvegicus [3])?
A: 83%

Q: And the Lowering (Rattus norvegicus [4])?
A: 72%

Q: Which inhibition [5] does the source give for `O=C(O)Cn1c(=O)c2cc(Br)ccc2n(CCc2ccccc2)c1=O` here?
A: 34%

Q: What about the Lowering (Rattus norvegicus [6]) of the same compound?
A: Not significant

Q: And the Lowering (Rattus norvegicus [7])?
A: Not significant

Q: What does the source list for `COc1ccc2c(c1)c(=O)n(CC(=O)O)c(=O)n2Cc1ccc(Cl)c(Cl)c1`?
A: inhibition [1]: 85%; inhibition [2]: 49%; Lowering (Rattus norvegicus [8]): 70%; Lowering (Rattus norvegicus [9]): 63%

Q: How did the inhibition [1] turn out when `O=C(O)CN1CN(Cc2ccc(Cl)c(Cl)c2)C(=O)c2cc(Cl)ccc21` was run?
A: 87%

Q: What about the inhibition [2] of the same compound?
A: 54%

Q: And the Lowering (Rattus norvegicus [6])?
A: Not significant

Q: And the Lowering (Rattus norvegicus [10])?
A: 29%

Q: How did the inhibition [1] turn out when `O=C(O)Cn1c(=O)c2cccc(F)c2n(Cc2ccc(Br)cc2F)c1=O` was run?
A: 77%

Q: What about the inhibition [2] of the same compound?
A: 53%

Q: What about the Lowering (Rattus norvegicus [3]) of the same compound?
A: 70%

Q: And the Lowering (Rattus norvegicus [4])?
A: 49%

Q: With `O=C(O)Cn1c2ccccc2c(=O)n1Cc1ccc(Br)cc1F` as the compound, how does the inhibition [11] read?
A: 42%

Q: And the inhibition [12]?
A: 28%

Q: And the Lowering (Rattus norvegicus [13])?
A: 25%

Q: What about the Lowering (Rattus norvegicus [14]) of the same compound?
A: 51%

Q: `O=C(O)Cn1cnc2ccc(Br)cc2c1=O` was tested. Which inhibition [15] did it give?
A: 32%

Q: And the Lowering (Rattus norvegicus [16])?
A: Not significant

Q: What about the Lowering (Rattus norvegicus [17]) of the same compound?
A: Not significant

Q: Which results are given for `CCc1nc2ccc(Br)cc2c(=O)n1CC(=O)O`?
A: inhibition [1]: 13%; inhibition [18]: 57%; Lowering (Rattus norvegicus [19]): Not significant; Lowering (Rattus norvegicus [20]): Not significant

Q: For `O=C(O)Cn1c(=O)c2cc(Br)ccc2n(Cc2ccc(F)c(F)c2)c1=O`, which inhibition [1] is on record?
A: 30%

Q: What about the inhibition [2] of the same compound?
A: 20%

Q: What about the Lowering (Rattus norvegicus [21]) of the same compound?
A: 40%

Q: What about the Lowering (Rattus norvegicus [6]) of the same compound?
A: Not significant

Q: Which results are given for `O=C(O)Cn1c(=O)c2cc(Br)ccc2n(Cc2ccc(Br)cc2)c1=O`?
A: inhibition [1]: 59%; inhibition [2]: 39%; Lowering (Rattus norvegicus [8]): 36%; Lowering (Rattus norvegicus [9]): 24%

Q: With `O=C(O)Cn1c(C(F)(F)F)nc2ccc(Br)cc2c1=O` as the compound, how does the inhibition [1] read?
A: 23%

Q: What about the inhibition [18] of the same compound?
A: 45%

Q: What about the Lowering (Rattus norvegicus [22]) of the same compound?
A: Not significant

Q: And the Lowering (Rattus norvegicus [23])?
A: Not significant

Q: With `Cc1nc2ccc(Br)cc2c(=O)n1CC(=O)O` as the compound, how does the inhibition [1] read?
A: 20%

Q: What about the inhibition [18] of the same compound?
A: 63%

Q: What about the Lowering (Rattus norvegicus [24]) of the same compound?
A: Not significant

Q: What about the Lowering (Rattus norvegicus [25]) of the same compound?
A: Not significant

Q: Which inhibition [5] does the source give for `O=C(O)Cn1c(=O)[nH]c2ccc(Br)cc2c1=O` here?
A: 64%

Q: With `O=C(O)Cn1c2ccc(Cl)cc2c(=O)n1Cc1ccc(Cl)c(Cl)c1` as the compound, how does the inhibition [1] read?
A: 63%

Q: What about the inhibition [2] of the same compound?
A: 34%

Q: And the Lowering (Rattus norvegicus [19])?
A: Not significant

Q: And the Lowering (Rattus norvegicus [20])?
A: Not significant

Q: `Cc1c(-c2ccccc2)n(Cc2ccc(Cl)c(Cl)c2)c(=O)n(CC(=O)O)c1=O` was tested. Which inhibition [26] did it give?
A: 68%

Q: What about the inhibition [1] of the same compound?
A: 22%

Q: And the inhibition [2]?
A: 16%

Q: And the Lowering (Rattus norvegicus [27])?
A: Not significant

Q: And the Lowering (Rattus norvegicus [28])?
A: Not significant

Q: For `Cc1nc2ccc(Br)cc2c(=S)n1CC(=O)O`, which inhibition [1] is on record?
A: 54%

Q: And the inhibition [18]?
A: 88%

Q: What about the Lowering (Rattus norvegicus [29]) of the same compound?
A: Not significant

Q: What about the Lowering (Rattus norvegicus [30]) of the same compound?
A: Not significant

Q: Which results are given for `Cc1c(C)n(Cc2ccc(Cl)c(Cl)c2)c(=O)n(CC(=O)O)c1=O`?
A: inhibition [1]: 39%; inhibition [2]: 28%; Lowering (Rattus norvegicus [31]): Not significant; Lowering (Rattus norvegicus [32]): Not significant; inhibition [33]: 83%

Q: For `COc1ccc(Cn2c(=O)n(CC(=O)O)c(=O)c3cc(Br)ccc32)cc1Br`, which inhibition [2] is on record?
A: 32%

Q: And the Lowering (Rattus norvegicus [21])?
A: 24%

Q: What about the Lowering (Rattus norvegicus [6]) of the same compound?
A: Not significant
